Assay [1] has as its system L1210. Put plainly: Growth inhibition of L1210 murine leukemia cells determined in culture. Type of assay: functional, cell-based, Mus musculus. A digest of the protocol: (§1)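 L1210 cells were grown in Minimum Essential Medium with 15% fetal calf serum, 2 mM glutamine and gentamycin, at 37 °C without agitation under 5% O2-10% CO2. Drug was diluted in sterile water and added to 5 × 10^4 cells/mL, with water-only controls. Exposure was continuous for 48 h, or in some cases a 2-h pulse followed by 48-h incubation. Cells were Coulter-counted and growth as % of control was plotted against concentration. IC50 is the mean of at least two determinations.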

Assay [2] relates to L1210. The assay can be described thus: Growth inhibition of L1210 leukemia was determined in culture. Type of assay: functional, cell-based, Mus musculus. Put shortly:
as §1

Substance “(1,3-Diaminepropane) ([2,2']Bipyridinyl)platinum (II) dichloride Pentahydrate” yielded a half-inhibitory concentration (IC50) in the assay on L1210 [1] of 9 µM.
Same read-out and setting: under “(1,4-Diamino-butane)(3,4,7,8-tetramethyl-1,10-phenanthroline)platinum (II) dichloride” stands 50 µM.
As to “(1,4-Diaminobutane)(1,10-phenanthroline)-platinum (II) dichloride Monohydrate”, in the assay with L1210 [1], the IC50 was 110 µM.
Regarding “(1,3-Diaminopropane)(1,10-phenanthroline)-platinum (II) dichloride Dihydrate”, the IC50 with L1210 [1] was determined as 14 µM.
As to “(1,3-Diamino-2-hydroxypropane)(3,4,7,8-tetramethyl-1,10-phenanthroline)platinum (II) dichloride Dihydrate”, 5 µM corresponded to half-maximal inhibition in the assay on L1210 [1] (IC50).
Same read-out and setting: in the case of “(4-methylThiophenolato)(2,2':6',2''-terpyridine)platinum (II) Chloride Dihydrate” it was 12 µM; in that of “(Ethylenediamine) ([2,2']Bipyridinyl)platinum (II) dichloride Dihydrate”, 33 µM.
The same measure, in the same setting: in the case of “(1-Thionaphthalato) (2,2':6',2''-terpyridine)platinum (II) dichloride Dihydrate” it was 5 µM; in that of “(1,3-Diamine-2-hydroxypropane) ([2,2']Bipyridinyl)platinum (II) dichloride”, 43 µM.
Consider “(Ethylenediamine)3,4,7,8-tetramethyl-1,10-phenanthroline)platinum (II) dichloride Dihydrate Dihydrate”, for which the midpoint of inhibition with L1210 [1], the IC50, lay at 0.7 µM.
Still for that read-out and setting: in the case of “(4-AmmonioThiophenolato)(2,2':6',2''-terpyridine)platinum (II) dichloride Dihydrate” it was 32 µM.
Still for that read-out and setting: under “(1,3-Diaminopropane)(1,10-phenanthroline)-platinum (II) dichloride Monohydrate” stands 1 µM; under “(4-BromoThiophenolato)(2,2':6',2''-terpyridine)platinum (II) Chloride Dihydrate”, 9 µM.
In the assay on L1210 [1], “(4-ChloroThiophenolato)(2,2':6',2''-terpyridine)platinum (II)DiChloro Trihydrate” showed a concentration for half-maximal inhibition (IC50) of 9 µM.
Still for that read-out and setting: in the case of DICHLORODIPHENYLPLATINUM TRIHYDRATE it was 23 µM; in that of “(2,2':6',2''-terpyridine)platinum (II) dichloride Trihydrate”, 450 µM.
In turn, “(2-methyloxyThiophenolato)(2,2':6',2''-terpyridine)platinum (II) Chloride Trihydrate” registered a half-maximal inhibitory concentration (IC50) in the assay with L1210 [1] of 10 µM.
With “(4-methyloxyThiophenolato)(2,2':6',2''-terpyridine)platinum (II) Chloride Trihydrate”, the IC50 with L1210 [1] was 9 µM.
“(1,4-Diaminebutane) ([2,2']Bipyridinyl)platinum (II) dichloride” returned an IC50 in the assay on L1210 [1] of more than 500 µM.
Still for that read-out and setting: under “(Ethylenediamine)(1,10-phenanthroline)-platinum (II) dichloride Dihydrate” stands 2 µM.
“(Thiophenolato)(2,2':6',2''-terpyridine)platinum (II) Chloride Monohydrate”: in the assay with L1210 [2], the IC50 came to 6 µM.

By IC50 is commonly meant the midpoint of a concentration-inhibition curve.

The record behind these values is ChEMBL document CHEMBL1123098, “Activity of platinum(II) intercalating agents against murine leukemia L1210” (J Med Chem, 1985).
